Results: ChEMBL document CHEMBL3797186, “Single Residue Substitutions That Confer Voltage-Gated Sodium Ion Channel Subtype Selectivity in the NaV1.7 Inhibitory Peptide GpTx-1” (J Med Chem, 2016)
Positions of bridges follow the written chain, without caps; N, C: chain ends. Non-standard residues stand in square brackets, D forms with d. Residues, ends and D or L forms follow the SMILES beside them. 1Nal = N[C@@H](Cc1cccc2ccccc12)C(=O)O; Lys(Me2) = CN(C)CCCC[C@H](N)C(=O)O

Key:
Assay type in all cases: cell-based
[1] = molecular target: T1, Sodium channel protein type 5 subunit alpha (Homo sapiens, UniProt Q14524); experiment: Inhibition of human Nav1.5 expressed in HEK293 cells assessed as inward peak current by ion-works quattro patch clamp electrophysiology method
T1 sequence (Q14524 whole entry): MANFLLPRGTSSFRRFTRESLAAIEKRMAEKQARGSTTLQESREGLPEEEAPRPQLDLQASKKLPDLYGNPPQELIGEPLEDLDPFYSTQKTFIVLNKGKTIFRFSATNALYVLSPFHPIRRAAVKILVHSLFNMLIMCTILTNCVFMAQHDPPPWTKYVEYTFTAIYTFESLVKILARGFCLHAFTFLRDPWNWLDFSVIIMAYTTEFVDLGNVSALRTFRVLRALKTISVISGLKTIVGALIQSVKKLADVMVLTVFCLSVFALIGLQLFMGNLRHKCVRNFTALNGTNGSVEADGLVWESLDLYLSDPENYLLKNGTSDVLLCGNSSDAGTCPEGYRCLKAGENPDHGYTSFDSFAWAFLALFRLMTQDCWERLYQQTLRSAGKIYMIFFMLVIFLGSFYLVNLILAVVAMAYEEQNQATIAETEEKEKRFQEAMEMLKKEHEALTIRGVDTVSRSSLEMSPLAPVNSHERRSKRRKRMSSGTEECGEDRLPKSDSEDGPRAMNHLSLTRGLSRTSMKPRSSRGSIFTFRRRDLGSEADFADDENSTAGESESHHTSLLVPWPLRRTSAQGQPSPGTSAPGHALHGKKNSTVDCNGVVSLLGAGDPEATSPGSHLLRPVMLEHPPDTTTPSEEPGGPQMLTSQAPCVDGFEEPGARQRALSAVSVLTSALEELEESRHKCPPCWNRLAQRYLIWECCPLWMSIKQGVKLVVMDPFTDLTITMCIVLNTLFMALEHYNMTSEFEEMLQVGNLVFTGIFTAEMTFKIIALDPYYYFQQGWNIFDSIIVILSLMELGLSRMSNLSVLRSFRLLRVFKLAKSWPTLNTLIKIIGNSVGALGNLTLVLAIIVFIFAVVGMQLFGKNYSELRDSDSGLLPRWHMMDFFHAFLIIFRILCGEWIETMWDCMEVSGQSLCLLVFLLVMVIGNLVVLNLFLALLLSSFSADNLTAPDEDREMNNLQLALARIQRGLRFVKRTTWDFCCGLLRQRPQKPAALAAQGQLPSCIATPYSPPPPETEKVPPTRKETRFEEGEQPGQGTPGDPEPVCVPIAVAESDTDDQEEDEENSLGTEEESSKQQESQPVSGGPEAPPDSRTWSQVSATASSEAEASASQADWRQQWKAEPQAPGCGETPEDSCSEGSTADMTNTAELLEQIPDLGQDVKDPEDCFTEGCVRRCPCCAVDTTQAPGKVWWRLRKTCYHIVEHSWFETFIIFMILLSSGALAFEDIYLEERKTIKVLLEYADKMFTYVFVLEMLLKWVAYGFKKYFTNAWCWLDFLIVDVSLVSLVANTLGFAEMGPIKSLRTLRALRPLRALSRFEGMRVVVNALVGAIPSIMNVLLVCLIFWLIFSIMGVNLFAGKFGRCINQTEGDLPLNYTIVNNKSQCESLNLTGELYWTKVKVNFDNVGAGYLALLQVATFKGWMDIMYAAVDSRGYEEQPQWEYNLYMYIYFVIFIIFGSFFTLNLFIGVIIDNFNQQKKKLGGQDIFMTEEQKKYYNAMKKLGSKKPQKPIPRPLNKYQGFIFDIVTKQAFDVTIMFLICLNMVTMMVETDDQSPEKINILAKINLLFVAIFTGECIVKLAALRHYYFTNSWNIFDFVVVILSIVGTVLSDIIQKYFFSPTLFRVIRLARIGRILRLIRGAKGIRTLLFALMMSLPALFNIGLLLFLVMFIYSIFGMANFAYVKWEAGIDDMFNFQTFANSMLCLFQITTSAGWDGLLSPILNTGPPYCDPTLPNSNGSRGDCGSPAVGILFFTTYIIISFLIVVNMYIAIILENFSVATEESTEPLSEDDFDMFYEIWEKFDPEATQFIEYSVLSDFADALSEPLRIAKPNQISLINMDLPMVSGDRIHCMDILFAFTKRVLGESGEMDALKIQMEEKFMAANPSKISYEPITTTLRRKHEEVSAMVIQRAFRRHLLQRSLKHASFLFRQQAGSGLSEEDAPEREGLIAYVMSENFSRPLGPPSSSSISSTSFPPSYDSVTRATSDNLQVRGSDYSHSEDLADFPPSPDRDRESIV
Method in brief: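 Stable HEK293 line expressing human NaV1.5, recorded by population patch clamp on the IonWorks Quattro.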

[2] = molecular target: T1, Sodium channel protein type 5 subunit alpha; experiment: Inhibition of human Nav1.5 expressed in HEK293 cells by whole cell patch clamp electrophysiology method
Method in brief: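 Stable HEK293 line expressing human NaV1.5, recorded on the PatchXpress 7000A. Percent inhibition versus concentration was pooled from at least 10 cells, with two to three points per concentration. The pooled set was fitted with a four-parameter Hill equation to give a single IC50 curve.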

[3] = molecular target: Sodium channel protein type 9 subunit alpha (Homo sapiens, UniProt Q15858); experiment: Inhibition of human Nav1.7 expressed in HEK293 cells assessed as inward peak current by ion-works quattro patch clamp electrophysiology method
Chain of Sodium channel protein type 9 subunit alpha (Q15858 whole entry): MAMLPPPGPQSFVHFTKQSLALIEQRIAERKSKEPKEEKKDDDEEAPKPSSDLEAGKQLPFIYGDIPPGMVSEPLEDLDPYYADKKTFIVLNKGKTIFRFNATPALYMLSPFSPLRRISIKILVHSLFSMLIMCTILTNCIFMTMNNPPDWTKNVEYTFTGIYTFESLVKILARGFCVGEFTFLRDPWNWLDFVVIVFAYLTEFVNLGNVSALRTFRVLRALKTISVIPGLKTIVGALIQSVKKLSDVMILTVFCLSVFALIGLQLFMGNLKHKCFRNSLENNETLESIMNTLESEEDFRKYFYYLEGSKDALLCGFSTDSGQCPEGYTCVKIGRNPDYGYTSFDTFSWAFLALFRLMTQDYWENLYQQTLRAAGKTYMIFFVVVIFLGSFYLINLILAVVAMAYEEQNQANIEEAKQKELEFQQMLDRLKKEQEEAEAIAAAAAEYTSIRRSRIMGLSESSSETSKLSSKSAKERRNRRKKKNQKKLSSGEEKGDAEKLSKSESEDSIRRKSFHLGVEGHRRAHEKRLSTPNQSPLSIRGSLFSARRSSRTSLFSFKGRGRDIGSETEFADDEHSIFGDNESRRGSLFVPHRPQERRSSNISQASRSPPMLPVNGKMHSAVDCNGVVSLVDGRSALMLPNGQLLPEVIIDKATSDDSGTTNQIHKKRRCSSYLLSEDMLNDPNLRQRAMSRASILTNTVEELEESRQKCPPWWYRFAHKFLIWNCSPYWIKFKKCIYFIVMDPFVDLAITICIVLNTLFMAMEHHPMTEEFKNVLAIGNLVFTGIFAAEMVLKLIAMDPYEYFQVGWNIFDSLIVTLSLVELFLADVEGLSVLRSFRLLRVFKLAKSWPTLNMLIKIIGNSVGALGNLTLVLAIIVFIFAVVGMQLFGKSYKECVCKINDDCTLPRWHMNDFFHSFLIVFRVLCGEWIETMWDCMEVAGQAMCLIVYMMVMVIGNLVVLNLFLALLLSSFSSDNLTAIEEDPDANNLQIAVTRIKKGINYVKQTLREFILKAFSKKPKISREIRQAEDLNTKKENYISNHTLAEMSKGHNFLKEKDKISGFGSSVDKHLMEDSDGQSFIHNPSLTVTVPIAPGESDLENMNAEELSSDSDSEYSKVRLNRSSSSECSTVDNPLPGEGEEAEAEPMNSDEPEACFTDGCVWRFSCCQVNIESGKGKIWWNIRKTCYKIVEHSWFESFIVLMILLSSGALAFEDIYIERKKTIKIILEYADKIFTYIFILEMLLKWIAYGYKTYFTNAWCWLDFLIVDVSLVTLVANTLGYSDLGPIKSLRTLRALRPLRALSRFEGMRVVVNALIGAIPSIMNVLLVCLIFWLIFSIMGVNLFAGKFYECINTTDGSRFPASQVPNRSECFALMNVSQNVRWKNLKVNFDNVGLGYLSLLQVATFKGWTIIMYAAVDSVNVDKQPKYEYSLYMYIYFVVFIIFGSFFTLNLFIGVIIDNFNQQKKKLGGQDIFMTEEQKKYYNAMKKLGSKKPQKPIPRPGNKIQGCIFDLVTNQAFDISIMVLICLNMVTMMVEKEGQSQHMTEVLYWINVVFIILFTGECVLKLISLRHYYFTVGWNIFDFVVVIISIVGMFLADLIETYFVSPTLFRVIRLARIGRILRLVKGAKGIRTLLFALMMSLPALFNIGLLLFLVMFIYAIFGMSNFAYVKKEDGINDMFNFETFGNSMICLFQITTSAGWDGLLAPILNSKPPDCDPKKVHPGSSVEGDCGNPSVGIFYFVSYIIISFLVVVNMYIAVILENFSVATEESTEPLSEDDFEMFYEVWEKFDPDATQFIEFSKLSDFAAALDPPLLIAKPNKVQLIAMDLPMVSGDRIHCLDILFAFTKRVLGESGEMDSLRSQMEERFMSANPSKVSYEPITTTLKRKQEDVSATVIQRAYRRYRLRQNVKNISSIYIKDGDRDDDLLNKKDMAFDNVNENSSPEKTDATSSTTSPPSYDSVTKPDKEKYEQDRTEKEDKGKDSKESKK

Row | SMILES | IC50 [1] [µM] | IC50 [2] [µM] | IC50 [3] [µM]
1 | CC[C@H](C)[C@@H]1NC(=O)[C@@H]2CSSC[C@@H]3NC(=O)[C@H](C(C)C)NC(=O)[C@H](CC(C)C)NC(=O)[C@H](CC(N)=O)NC(=O)[C@@H]4CCCN4C(=O)[C@H](CCCNC(=N)N)NC(=O)[C@H](CSSC[C@H](NC(=O)[C@@H](N)CC(=O)O)C(=O)N[C@@H](CC(C)C)C(=O)NCC(=O)N[C@@H](Cc4ccccc4)C(=O)N[C@@H](CCSC)C(=O)N[C@@H](CCCNC(=N)N)C(=O)N[C@@H](CCCCN)C(=O)N2)NC(=O)[C@H](CSSC[C@@H](C(=O)N[C@@H](CCCCN)C(=O)N[C@@H](Cc2cccc4ccccc24)C(=O)N[C@H](C(=O)N[C@@H](Cc2ccccc2)C(N)=O)C(C)C)NC(=O)[C@H](Cc2c[nH]c4ccccc24)NC(=O)[C@H](CCCCN)NC(=O)[C@H](Cc2cnc[nH]2)NC(=O)[C@H]([C@@H](C)O)NC(=O)[C@H](CCCNC(=N)N)NC(=O)[C@H](CO)NC3=O)NC(=O)[C@H](CCCCN)NC(=O)[C@H](CC(=O)O)NC(=O)[C@H](CC(N)=O)NC(=O)[C@H](CC(=O)O)NC(=O)[C@@H]2CCCN2C1=O (H-DCLGFMRKCIPDNDKCCRPNLVCSRTHKWCK[1Nal]VF-NH2; disulfide 2-17, 9-23, 16-30) | 3.5 | 1 | 0.009
2 | CC[C@H](C)[C@@H]1NC(=O)[C@@H]2CSSC[C@@H]3NC(=O)[C@H](C(C)C)NC(=O)[C@H](CC(C)C)NC(=O)[C@H](CC(N)=O)NC(=O)[C@@H]4CCCN4C(=O)[C@H](CCCNC(=N)N)NC(=O)[C@H](CSSC[C@H](NC(=O)[C@@H](N)CC(=O)O)C(=O)N[C@@H](CC(C)C)C(=O)N[C@@H](CCCCN)C(=O)N[C@@H](Cc4ccccc4)C(=O)N[C@@H](CCSC)C(=O)N[C@@H](CCCNC(=N)N)C(=O)N[C@@H](CCCCN)C(=O)N2)NC(=O)[C@H](CSSC[C@@H](C(=O)N[C@@H](CCCCN)C(=O)N[C@@H](Cc2ccc(O)cc2)C(=O)N[C@H](C(=O)N[C@@H](Cc2ccccc2)C(N)=O)C(C)C)NC(=O)[C@H](Cc2c[nH]c4ccccc24)NC(=O)[C@H](CCCCN)NC(=O)[C@H](Cc2cnc[nH]2)NC(=O)[C@H]([C@@H](C)O)NC(=O)[C@H](CCCNC(=N)N)NC(=O)[C@H](CO)NC3=O)NC(=O)[C@H](CCCCN)NC(=O)[C@H](CC(=O)O)NC(=O)[C@H](CC(N)=O)NC(=O)[C@H](CC(=O)O)NC(=O)[C@@H]2CCCN2C1=O (H-DCLKFMRKCIPDNDKCCRPNLVCSRTHKWCKYVF-NH2; disulfide 2-17, 9-23, 16-30) | > 5 | 10.1 | 0.21
3 | CC[C@H](C)[C@@H]1NC(=O)[C@@H]2CSSC[C@@H]3NC(=O)[C@H](C(C)C)NC(=O)[C@H](CC(C)C)NC(=O)[C@H](CC(N)=O)NC(=O)[C@@H]4CCCN4C(=O)[C@H](CCCNC(=N)N)NC(=O)[C@H](CSSC[C@H](NC(=O)[C@@H](N)CC(=O)O)C(=O)N[C@@H](CC(C)C)C(=O)N[C@@H](CCCNC(=N)N)C(=O)N[C@@H](Cc4ccccc4)C(=O)N[C@@H](CCSC)C(=O)N[C@@H](CCCNC(=N)N)C(=O)N[C@@H](CCCCN)C(=O)N2)NC(=O)[C@H](CSSC[C@@H](C(=O)N[C@@H](CCCCN)C(=O)N[C@@H](Cc2ccc(O)cc2)C(=O)N[C@H](C(=O)N[C@@H](Cc2ccccc2)C(N)=O)C(C)C)NC(=O)[C@H](Cc2c[nH]c4ccccc24)NC(=O)[C@H](CCCCN)NC(=O)[C@H](Cc2cnc[nH]2)NC(=O)[C@H]([C@@H](C)O)NC(=O)[C@H](CCCNC(=N)N)NC(=O)[C@H](CO)NC3=O)NC(=O)[C@H](CCCCN)NC(=O)[C@H](CC(=O)O)NC(=O)[C@H](CC(N)=O)NC(=O)[C@H](CC(=O)O)NC(=O)[C@@H]2CCCN2C1=O (H-DCLRFMRKCIPDNDKCCRPNLVCSRTHKWCKYVF-NH2; disulfide 2-17, 9-23, 16-30) | > 5 | 4.5 | 0.23
4 | CC[C@H](C)[C@@H]1NC(=O)[C@@H]2CSSC[C@@H]3NC(=O)[C@H](C(C)C)NC(=O)[C@H](CC(C)C)NC(=O)[C@H](CC(N)=O)NC(=O)[C@@H]4CCCN4C(=O)[C@H](CCCN/C(=N/C)NC)NC(=O)[C@H](CSSC[C@H](NC(=O)[C@@H](N)CC(=O)O)C(=O)N[C@@H](CC(C)C)C(=O)NCC(=O)N[C@@H](Cc4ccccc4)C(=O)N[C@@H](CCSC)C(=O)N[C@@H](CCCNC(=N)N)C(=O)N[C@@H](CCCCN)C(=O)N2)NC(=O)[C@H](CSSC[C@@H](C(=O)N[C@@H](CCCCN)C(=O)N[C@@H](Cc2ccc(O)cc2)C(=O)N[C@H](C(=O)N[C@@H](Cc2ccccc2)C(N)=O)C(C)C)NC(=O)[C@H](Cc2c[nH]c4ccccc24)NC(=O)[C@H](CCCCN)NC(=O)[C@H](Cc2cnc[nH]2)NC(=O)[C@H]([C@@H](C)O)NC(=O)[C@H](CCCNC(=N)N)NC(=O)[C@H](CO)NC3=O)NC(=O)[C@H](CCCCN)NC(=O)[C@H](CC(=O)O)NC(=O)[C@H](CC(N)=O)NC(=O)[C@H](CC(=O)O)NC(=O)[C@@H]2CCCN2C1=O | > 5 | > 10 | 
5 | CC[C@H](C)[C@@H]1NC(=O)[C@@H]2CSSC[C@@H]3NC(=O)[C@H](C(C)C)NC(=O)[C@H](CC(C)C)NC(=O)[C@H](CC(N)=O)NC(=O)[C@@H]4CCCN4C(=O)[C@H](CCCNC(=N)N)NC(=O)[C@H](CSSC[C@H](NC(=O)[C@@H](N)CC(=O)O)C(=O)N[C@@H](CC(C)C)C(=O)NCC(=O)N[C@@H](Cc4ccccc4)C(=O)N[C@@H](CCSC)C(=O)N[C@@H](CCCNC(=N)N)C(=O)N[C@@H](CCCCN)C(=O)N2)NC(=O)[C@H](CSSC[C@@H](C(=O)N[C@@H](CCCCN)C(=O)N[C@@H](Cc2ccc(O)cc2)C(=O)N[C@H](C(=O)N[C@@H](Cc2ccccc2)C(N)=O)C(C)C)NC(=O)[C@H](Cc2c[nH]c4ccccc24)NC(=O)[C@H](CCC(N)=O)NC(=O)[C@H](Cc2cnc[nH]2)NC(=O)[C@H]([C@@H](C)O)NC(=O)[C@H](CCCNC(=N)N)NC(=O)[C@H](CO)NC3=O)NC(=O)[C@H](CCCCN)NC(=O)[C@H](CC(=O)O)NC(=O)[C@H](CC(N)=O)NC(=O)[C@H](CC(=O)O)NC(=O)[C@@H]2CCCN2C1=O (H-DCLGFMRKCIPDNDKCCRPNLVCSRTHQWCKYVF-NH2; disulfide 2-17, 9-23, 16-30) |  | > 10 | 0.2
6 | CC[C@H](C)[C@@H]1NC(=O)[C@@H]2CSSC[C@@H]3NC(=O)[C@H](C(C)C)NC(=O)[C@H](CC(C)C)NC(=O)[C@H](CC(N)=O)NC(=O)[C@@H]4CCCN4C(=O)[C@H](CCCCN(C)C)NC(=O)[C@H](CSSC[C@H](NC(=O)[C@@H](N)CC(=O)O)C(=O)N[C@@H](CC(C)C)C(=O)NCC(=O)N[C@@H](Cc4ccccc4)C(=O)N[C@@H](CCSC)C(=O)N[C@@H](CCCNC(=N)N)C(=O)N[C@@H](CCCCN)C(=O)N2)NC(=O)[C@H](CSSC[C@@H](C(=O)N[C@@H](CCCCN)C(=O)N[C@@H](Cc2ccc(O)cc2)C(=O)N[C@H](C(=O)N[C@@H](Cc2ccccc2)C(N)=O)C(C)C)NC(=O)[C@H](Cc2c[nH]c4ccccc24)NC(=O)[C@H](CCCCN)NC(=O)[C@H](Cc2cnc[nH]2)NC(=O)[C@H]([C@@H](C)O)NC(=O)[C@H](CCCNC(=N)N)NC(=O)[C@H](CO)NC3=O)NC(=O)[C@H](CCCCN)NC(=O)[C@H](CC(=O)O)NC(=O)[C@H](CC(N)=O)NC(=O)[C@H](CC(=O)O)NC(=O)[C@@H]2CCCN2C1=O (H-DCLGFMRKCIPDNDKCC[Lys(Me2)]PNLVCSRTHKWCKYVF-NH2; disulfide 2-17, 9-23, 16-30) | > 5 | > 10 | 
7 | CC[C@H](C)[C@@H]1NC(=O)[C@@H]2CSSC[C@@H]3NC(=O)[C@H](C(C)C)NC(=O)[C@H](CC(C)C)NC(=O)[C@H](CC(N)=O)NC(=O)[C@@H]4CCCN4C(=O)[C@H](CCCNC(=N)N)NC(=O)[C@H](CSSC[C@H](NC(=O)[C@@H](N)CC(=O)O)C(=O)N[C@@H](CC(C)C)C(=O)NCC(=O)N[C@@H](Cc4ccccc4)C(=O)N[C@@H](CCSC)C(=O)N[C@@H](CCCNC(=N)N)C(=O)N[C@@H](CCCCN)C(=O)N2)NC(=O)[C@H](CSSC[C@@H](C(=O)N[C@@H](CCCCN)C(=O)N[C@@H](Cc2ccc(O)cc2)C(=O)N[C@H](C(=O)N[C@@H](Cc2ccccc2)C(N)=O)C(C)C)NC(=O)[C@H](Cc2c[nH]c4ccccc24)NC(=O)[C@H](CCCCN)NC(=O)[C@H](Cc2c[nH]cn2)NC(=O)[C@H]([C@@H](C)O)NC(=O)[C@H](CCCNC(=N)N)NC(=O)[C@H](CO)NC3=O)NC(=O)[C@H](CCCCN)NC(=O)[C@H](CC(=O)O)NC(=O)[C@H](Cc2cccc3ccccc23)NC(=O)[C@H](CC(=O)O)NC(=O)[C@@H]2CCCN2C1=O (H-DCLGFMRKCIPD[1Nal]DKCCRPNLVCSRTHKWCKYVF-NH2; disulfide 2-17, 9-23, 16-30) | > 5 | 7.8 | 0.13
8 | CC[C@H](C)[C@@H]1NC(=O)[C@@H]2CSSC[C@@H]3NC(=O)[C@H](C(C)C)NC(=O)[C@H](CC(C)C)NC(=O)[C@H](CC(N)=O)NC(=O)[C@@H]4CCCN4C(=O)[C@H](CCCNC(=N)N)NC(=O)[C@H](CSSC[C@H](NC(=O)[C@H](CC(=O)O)NC(C)=O)C(=O)N[C@@H](CC(C)C)C(=O)NCC(=O)N[C@@H](Cc4ccccc4)C(=O)N[C@@H](CCSC)C(=O)N[C@@H](CCCNC(=N)N)C(=O)N[C@@H](CCCCN)C(=O)N2)NC(=O)[C@H](CSSC[C@@H](C(=O)N[C@@H](CCCCN)C(=O)N[C@@H](Cc2ccc(O)cc2)C(=O)N[C@H](C(=O)N[C@@H](Cc2ccccc2)C(N)=O)C(C)C)NC(=O)[C@H](Cc2c[nH]c4ccccc24)NC(=O)[C@H](CCCCN)NC(=O)[C@H](Cc2cnc[nH]2)NC(=O)[C@H]([C@@H](C)O)NC(=O)[C@H](CCCNC(=N)N)NC(=O)[C@H](CO)NC3=O)NC(=O)[C@H](CCCCN)NC(=O)[C@H](CC(=O)O)NC(=O)[C@H](CC(N)=O)NC(=O)[C@H](CC(=O)O)NC(=O)[C@@H]2CCCN2C1=O | > 5 | > 10 | 
